Hits are enriched below; roughly 3.2% of the tested compounds scored in any of these assays.
DAX1 inh-1 – DAX1 (NR0B1) inhibitors on StAR promoter, primary screen, cell-based, luminescence, SF-1 (NR5A1), full-length DAX-1; AID 652010, 2013; inhibition, % at 6.8 µM; 370,000 tested, 1.1% active; HEK293T StAR-luciferase reporter, SF-1/DAX-1 repression relief;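 active = inhibition above the mean over all tested compounds plus 3 SD, cut at about 3.6% in these data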;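 note: higher inhibition means more luminescence from relief of DAX-1 repression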
NR2E3 ag-1 – NR2E3 agonists in two-hybrid cells, primary screen, cell-based, luminescence, CHO-S, Gal4-NCOR/VP16-NR2E3. luciferase. inhibition of corepressor binding, % at 3.98 µM. 360,000 tested, 0.35% active;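 active = inhibition above the mean of all tested compounds plus 3 SD, cut at about 70% in these data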;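 note: higher means lower luciferase signal from less NR2E3 corepressor binding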
NR2E3 ag-2 – inhibitors of NR2E3-RetCOR corepressor binding, primary screen, NR2E3 agonist project, biochemical, TR-FRET, GST-NR2E3, biotin-RetCOR | inhibition of corepressor binding, % at 4.78 µM | Photoreceptor-specific nuclear receptor (Homo sapiens), Q9Y5X4 | 1536-well | 320,000 tested, 0.12% active;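 active = percent inhibition above the cutoff of mean plus 3 SD of all tested compounds, set per screening campaign, cut at about 20% in these data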
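Format: 1536-well format; test system: GST-NR2E3 and biotin-RetCOR proteins; read-out basis: percent inhibition of TR-FRET ratio; timing: 5 h incubation at 4 °C; detection: time-resolved FRET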
SMARCA2 activ – SMARCA2 (BRM) function activators, primary screen, cell-based, luminescence, high throughput; MG213 cells, MMTV-luciferase reporter, dexamethasone, overnight; 370,000 tested, 1% active; AID 652017, 2013; activation, % at 9.1 µM; in the data active = activation above about 7.8%
GASC-1 inh – inhibitors of GASC-1 histone demethylase, primary screen, biochemical, fluorescence, DELFIA europium; Lysine-specific demethylase 4C (Homo sapiens), Q9H3R0; 330,000 tested, 0.069% active; GST-JMJD2C(1-420) H3K9me3 demethylation; inhibition, % at 2.35 µM;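 active = more than half of a compound's replicate wells show inhibition beyond 50%, single wells judged on their own value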;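 note: signal counts dimethyl H3K9 product captured on neutravidin plate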
DAX1 inh-2 – DAX1 (NR0B1) inhibitors, primary screen, cell-based, HEK293, Gal4-DAX1, luciferase luminescence; Nuclear receptor subfamily 0 group B member 1 (Homo sapiens), P51843; HEK293 Gal4-DAX1 luciferase reporter; inhibition, % at 6.75 µM; 340,000 tested, 0.99% active;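 active = inhibition above the mean over all tested compounds plus 3 SD, cut at about 4.2% in these data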;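 note: inhibition shows as a rise in luminescence from relieved DAX1 repression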
Target sequence (P51843 207-470 limits assumed): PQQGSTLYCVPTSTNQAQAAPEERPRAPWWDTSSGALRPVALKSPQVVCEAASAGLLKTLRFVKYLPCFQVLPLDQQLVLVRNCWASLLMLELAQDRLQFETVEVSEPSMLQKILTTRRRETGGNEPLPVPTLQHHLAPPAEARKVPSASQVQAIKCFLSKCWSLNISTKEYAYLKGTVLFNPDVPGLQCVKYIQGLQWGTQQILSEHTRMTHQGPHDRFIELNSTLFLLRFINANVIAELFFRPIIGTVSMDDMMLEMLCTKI
SMARCA2 conf – SMARCA2 (BRM) function activators, confirmation, cell-based, luminescence, triplicate | shares compounds with SMARCA2 activ | MG213 cells, MMTV-luciferase with dexamethasone, overnight; MG213 cells expressing E1A, Rb sequestered; DMSO wells 0%, reference activator 100% | activation, % at 9.1 µM | 3,500 tested, 30% active | AID 652260, 2013;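 active = activation above its plate's cutoff, the mean activation of tested wells plus 3 SD, cut at about 7.9% in these data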
GAL4-VP16 Luc – GAL4-VP16 luciferase reporter activation, counter-screen for SMARCA2 (BRM) activator project, cell-based, pG5luc, luminescence, high throughput; shares compounds with SMARCA2 activ; HEK293 GAL4-VP16 pG5luc reporter; scaled: DMSO wells 0%, SAHA wells 100%; activation, % at 9.1 µM; 3,500 tested, 41% active; AID 686939, 2013;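 active = activation above the solvent-only control well mean plus 3 SD, averaged across control plates, cut at about 5.2% in these data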
A number is an active result.

Cc1ccccc1C(=O)N1Cc2cnnn2-c2ccccc2C1C#N (stereo unspecified) was read as DAX1 inh-1 inactive, NR2E3 ag-1 inactive, SMARCA2 activ inactive and DAX1 inh-2 inactive.
COC(=O)C1=C(c2ccc(OC(F)(F)F)cc2)C[C@@H]2CC[C@H]1N2C(=O)NCCOc1ccc(OC)cc1 was read as DAX1 inh-1 inactive, NR2E3 ag-1 inactive, NR2E3 ag-2 inactive, SMARCA2 activ inactive, GASC-1 inh inactive and DAX1 inh-2 inactive.
For COc1cc2c(cc1OC)-c1c3c(cc4c1[C@@H](C2)N(C)CC4)OCO3 the results were DAX1 inh-1 inactive, NR2E3 ag-1 inactive, NR2E3 ag-2 inactive, SMARCA2 activ 11, GASC-1 inh inactive, DAX1 inh-2 inactive, SMARCA2 conf 15 and GAL4-VP16 Luc inactive.
`CN(C)P(=O)(C(Cl)=C(N1CCCCC1)N1CCCCC1)N(C)C` gave DAX1 inh-1 inactive, NR2E3 ag-1 inactive, NR2E3 ag-2 inactive, SMARCA2 activ 19, GASC-1 inh inactive, DAX1 inh-2 inactive, SMARCA2 conf 39 and GAL4-VP16 Luc inactive.
`OC1CN2CCCC(O)C2C1O` (stereo unspecified) gave DAX1 inh-1 inactive and SMARCA2 activ inactive.
`O=P(N1CCCCC1)(N1CCCCC1)C(Cl)(Cl)Cl` gave DAX1 inh-1 inactive, NR2E3 ag-1 inactive, NR2E3 ag-2 inactive, SMARCA2 activ inactive, GASC-1 inh inactive and DAX1 inh-2 inactive.
Screening Cc1ccccc1NC(=S)NC(NC(=O)CF)C(Cl)(Cl)Cl (stereo unspecified) returned DAX1 inh-1 inactive, NR2E3 ag-1 inactive, NR2E3 ag-2 inactive, SMARCA2 activ 9.2, GASC-1 inh inactive, DAX1 inh-2 5.6, SMARCA2 conf inactive and GAL4-VP16 Luc inactive.
